Results: ChEMBL document CHEMBL4400568, “The design of 1,4-naphthoquinone derivatives and mechanisms underlying apoptosis induction through ROS-dependent MAPK/Akt/STAT3 pathways in human lung cancer cells” (Bioorg Med Chem, 2019)
The source made the active and inactive calls. No cut-off for these calls is given here.

Tests used:
[1] = system: NCI-H23; assay: Cytotoxicity against human NCI-H23 cells assessed as reduction in cell viability after 24 hrs by MTT assay; type: functional, cell-based
Summary of the method: (§1)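 Log-phase cells seeded at 1 × 10⁴ per well. Lung cancer lines (A549, NCI-H23, NCI-H460) and normal lines (IMR-90, QSG-7701, HEK-293A) each exposed to 1, 3, 10, 30 and 100 μM for 24 h. MTT (5 mg/mL stock) added for 2 h at 37°C, formazan dissolved in DMSO, absorbance read at 490 nm. Three independent experiments, mean ± SD.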

[2] = system: IMR-90; assay: Cytotoxicity against human IMR90 cells assessed as reduction in cell viability after 24 hrs by MTT assay; type: cell-based; settings: imr-90, 24 h; summary of the method: as §1
[3] = system: A549; assay: Induction of apoptosis in human A549 cells assessed as cell shrinkage at 3 uM by Annexin V-FITC/propidium iodide staining-based flow cytometric analysis; type: functional; settings: TDE = time-dependent effect
[4] = system: A549; assay: Induction of apoptosis in human A549 cells assessed as nuclear condensation at 3 uM by Annexin V-FITC/propidium iodide staining-based flow cytometric analysis; type: functional, cell-based; settings: TDE = time-dependent effect
Summary of the method: (§2)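 A549 cells seeded at 1 × 10⁵ cells/well, exposed to 3 μM for 3, 6, 12 and 24 h. Then incubated in binding buffer and stained with Annexin V-FITC and PI for 20 min in the dark. Apoptotic cells were scored by fluorescence microscopy and flow cytometry. Three independent experiments, mean ± SD.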

[5] = system: A549; assay: Induction of apoptosis in human A549 cells assessed as increase in cleaved PARP expression at 3 uM by Western blot analysis; type: functional, cell-based; settings: TDE = time-dependent effect
Summary of the method: (§3)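 A549 cells exposed to 3 μM for 3, 6, 12 or 24 h; where NAC is used, 10 mM NAC is added 30 min before 24 h treatment. Lysate protein (30 μg) is run on 12% SDS-PAGE, blotted to nitrocellulose, blocked in 5% milk, primary antibody overnight at 4°C, then HRP anti-IgG. β-actin loading control; densitometry; three independent experiments, mean ± SD.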

[6] = system: A549; assay: Induction of apoptosis in human A549 cells assessed as late apoptotic cells at 3 uM after 3 hrs by Annexin V-FITC/propidium iodide staining-based flow cytometric analysis (reference value: 4.52%); type: functional
[7] = system: A549; assay: Induction of apoptosis in human A549 cells assessed as early apoptotic cells at 3 uM after 6 hrs by Annexin V-FITC/propidium iodide staining-based flow cytometric analysis (reference value: 2.73%); type: functional
[8] = system: A549; assay: Induction of apoptosis in human A549 cells assessed as late apoptotic cells at 3 uM after 6 hrs by Annexin V-FITC/propidium iodide staining-based flow cytometric analysis (reference value: 4.52%); type: functional
[9] = system: A549; assay: Induction of apoptosis in human A549 cells assessed as early apoptotic cells at 3 uM after 24 hrs by Annexin V-FITC/propidium iodide staining-based flow cytometric analysis (reference value: 2.73%); type: functional
[10] = system: A549; assay: Induction of apoptosis in human A549 cells assessed as late apoptotic cells at 3 uM after 24 hrs by Annexin V-FITC/propidium iodide staining-based flow cytometric analysis (reference value: 4.52%); type: functional
[11] = system: A549; assay: Cell cycle arrest in human A549 cells assessed as accumulation of cells at G1 phase at 3 uM after 6 hrs by propidium iodide staining-based flow cytometric analysis (reference value: 57.65%); type: functional
[12] = system: A549; assay: Cell cycle arrest in human A549 cells assessed as accumulation of cells at G1 phase at 3 uM after 12 hrs by propidium iodide staining-based flow cytometric analysis (reference value: 57.65%); type: functional
[13] = system: A549; assay: Cell cycle arrest in human A549 cells assessed as accumulation of cells at G2 phase at 3 uM after 12 hrs by propidium iodide staining-based flow cytometric analysis (reference value: 24.02%); type: functional
[14] = system: A549; assay: Cell cycle arrest in human A549 cells assessed as accumulation of cells at G1 phase at 3 uM after 24 hrs by propidium iodide staining-based flow cytometric analysis (reference value: 57.65%); type: functional
[15] = system: A549; assay: Cell cycle arrest in human A549 cells assessed as accumulation of cells at G2 phase at 3 uM after 24 hrs by propidium iodide staining-based flow cytometric analysis (reference value: 24.02%); type: functional
[16] = system: A549; assay: Cell cycle arrest in human A549 cells assessed as increase in p21 levels at 3 uM by Western blot analysis; type: functional, cell-based; settings: TDE = time-dependent effect; summary of the method: as §3
[17] = target: MAP kinase p38 (Homo sapiens) (UniProt O15264+Q15759+Q16539+P53778); assay: Activation of p38 phosphorylation in human A549 cells at 3 uM after 3 to 24 hrs by Western blot analysis; type: cell-based; summary of the method: as §3
[18] = target: c-Jun N-terminal kinase, JNK (Homo sapiens) (UniProt P45983+P53779+P45984); assay: Modulation of JNK in human A549 cells assessed as decrease in STAT3 phosphorylation measured after 24 hrs in presence of JNK inhibitor SP600125 by Western blot analysis; type: cell-based
Summary of the method: (§4)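 A549 cells pre-incubated for 30 min with 12.1 μM kinase inhibitor: SB203580 (p38), SP600125 (JNK), FR180204 (ERK) or LY10249 (Akt). Compound treatment followed for 24 h. Lysates (30 μg protein) analysed by 12% SDS-PAGE and nitrocellulose immunoblot with HRP detection. Three independent experiments, mean ± SD.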

[19] = system: A549; assay: Modulation of ERK in human A549 cells assessed as increase in cleaved caspase-3 measured after 24 hrs in presence of ERK inhibitor-FR180204 by Western blot analysis; type: cell-based; summary of the method: as §4
[20] = system: A549; assay: Induction of ROS generation in human A549 cells assessed as intracellular ROS level at 3 uM after 24 hrs by DCFH-DA staining-based flow cytometric analysis (reference value: 51.8%); type: functional
Summary of the method: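 A549 cells loaded with DCFH-DA (10 μM per legend) for 30 min, then exposed to 3 μM at 37°C for 3, 6, 12 or 24 h. After two PBS washes, intracellular fluorescence is quantified by flow cytometry. Three independent experiments, mean ± SD.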

[21] = system: A549; assay: Induction of apoptosis in human A549 cells assessed as early apoptotic cells at 3 uM in presence of NAC by Annexin V-FITC/propidium iodide staining-based flow cytometric analysis (reference value: 5.31%); type: functional
[22] = system: A549; assay: Inhibition of ERK phosphorylation in human A549 cells at 3 uM after 24 hrs in presence of NAC by Western blot analysis; type: cell-based
Summary of the method: (§5)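 A549 cells pretreated with 10 mM NAC for 30 min, then exposed to compound for 24 h. Lysate protein (30 μg) resolved on 12% SDS-PAGE and transferred to nitrocellulose. Probed with primary antibodies overnight at 4°C, then HRP secondary. Band densities from three independent experiments, mean ± SD.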

[23] = system: A549; assay: Inhibition of ERK in human A549 cells assessed as decrease in STAT3 phosphorylation at 3 uM after 24 hrs in presence of NAC by Western blot analysis; type: cell-based; summary of the method: as §5
[24] = system: A549; assay: Induction of apoptosis in human A549 cells assessed as increase in cleaved caspase-3 at 3 uM measured after 24 hrs in presence of NAC by Western blot analysis; type: functional, cell-based; summary of the method: as §3
[25] = system: A549; assay: Induction of apoptosis in human A549 cells assessed as apoptotic morphological changes at 3 uM by Annexin V-FITC/propidium iodide staining-based flow cytometric analysis; type: functional, cell-based; settings: TDE = time-dependent effect
[26] = system: A549; assay: Induction of apoptosis in human A549 cells at 3 uM by Annexin V-FITC/propidium iodide staining-based flow cytometric analysis; type: functional, cell-based; settings: TDE = time-dependent effect; summary of the method: as §2

Compound | Activity [1] | Activity [2] | Activity [3] | Activity [4] | Activity [5] | Activity [6] | Activity [7] | Activity [8] | Activity [9] | Activity [10] | Activity [11] | Activity [12] | Activity [13] | Activity [14] | Activity [15] | Activity [16] | Activity [17] | Activity [18] | Activity [19] | Activity [20] | further results
CCCS(=O)(=O)C12OC1C(=O)c1c(OC)ccc(OC)c1C2=O (configuration not stated) | Active | Non-Toxic | Tde | Tde | Tde | 5.11% | 16.31% | 7.11% | 48.76% | 6.31 - 8.05% | 66.13% | 69% | 17.49% | 72.02% | 17.13% | Tde | Active | inactive | Active | 76.35% | Activity [21]: 17.94%; inhibition [22]: inactive; inhibition [23]: inactive; Activity [24]: inactive; Activity [25]: Tde; Activity [26]: Tde
CCCCCCCCCS(=O)(=O)C12OC1C(=O)c1c(OC)ccc(OC)c1C2=O (configuration not stated) | Active | Non-Toxic | Tde | Tde | Tde | 5.43% | 14.47% | 6.43% | 24.66 - 30.02% | 1.89 - 12.93% | 65.95% | 68.84% | 20.99% | 71.38% | 19.84% | Tde | Active | inactive | Active | 70.81% | Activity [21]: 15.06%; inhibition [22]: inactive; inhibition [23]: inactive; Activity [24]: inactive; Activity [25]: Tde; Activity [26]: Tde
